Consider one compound from ChEMBL document CHEMBL5365494, “Bis-6-amidino-benzothiazole Derivative that Cures Experimental Stage 1 African Trypanosomiasis with a Single Dose” (J Med Chem, 2023).

A short description of data set [1]: Drug localization in lysosomes of Trypanosoma brucei bloodstream form assessed as colocalization at 10 ug/ml incubated upto 180 mins by LysoTrack dye based fluorescence microscopy. Format: ADME, subcellular, Lysosome. The note with it: 3 h, dose 10 µg/ml. The essentials: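 Parasites pre-loaded with 100 nM LysoTracker for 45 min, washed, then exposed to compound 10 μg mL⁻¹; aliquots fixed in 4% PFA at each timepoint, DAPI-mounted, imaged by fluorescence microscopy.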

Data set [2] concerns Trypanosoma brucei. Briefly: Induction of tetracycline dependent drug resistant in Trypanosoma brucei MiTat 1.2, clone 221a assessed as outgrowth of resistant parasites at 1 to 2 ng/ml measured for 10 days. The format is functional. Particulars: dose 1-2 ng/ml, time 10.0 day.
Data set [3] is described as follows: Toxicity in BALB/c mouse infected with bioluminescent Trypanosoma brucei brucei GVR35-VSL2 expressing red-shifted luciferase assessed as shaking in animal at 20 mg/kg, po administered once daily for 4 days. Format: organism-based. The note with it: in vivo, 96 h, time 4 day. The essentials: (§1)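 Infected BALB/c mice (bioluminescent T. brucei, 30,000 parasites) dosed i.p. or orally once daily for 4 days starting day 4 post-infection; observed for piloerection, hunching, shaking, lack of activity and body weight change.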

Data set [4] can be described thus: Toxicity in BALB/c mouse infected with bioluminescent Trypanosoma brucei brucei GVR35-VSL2 expressing red-shifted luciferase assessed as shaking in animal at 0.25 to 20 mg/kg, ip administered once daily for 4 days. Format: organism-based. Particulars: in vivo, 96 h, dose 0.25-20 mg/kg, time 4 day. An outline of the steps: as §1
Data set [5] deals with Trypanosoma brucei brucei. The data set is described as follows: Antitrypanosomal activity against stage-1 bioluminescent Trypanosoma brucei brucei GVR35-VSL2 expressing red-shifted luciferase infected in BALB/c mouse assessed as parasite killing by measuring reduction in bioluminescent signal at 20 mg/kg, ip administered as single dose starting from 4 days post infection and measured on 3 to 7 days by luciferase based bioluminescence assay. The note with it: time 3-7 day. The format is functional, organism-based. The essentials:
(§2)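 BALB/c mice infected with 30,000 bioluminescent bloodstream-form T. brucei; dosing i.p. or oral from 4 days post-infection, single or once daily for 4 days. Monitored by in vivo imaging after i.p. d-luciferin 150 mg kg⁻¹ under isoflurane, with total body flux from dorsal plus ventral images. Cure required negativity by both in vivo and ex vivo imaging.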

Data set [6] in a line: Drug uptake in blood stream form of Trypanosoma brucei at 10 ug/ml incubated for 6 hrs in presence of bafilomycin Al by fluorescence microscopy. Format: ADME, tissue-based. The note with it: dose 10 µg/ml. The essentials: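 Bloodstream-form T. brucei incubated 6 h with compound 10 μg mL⁻¹ with or without 8 nM BafA1, then imaged by fluorescence microscopy.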
Data set [7] can be described thus: Drug localization in kinetoplast of Trypanosoma brucei bloodstream form at 10 ug/ml measured for 180 mins by fluorescence microscopy. The format is ADME, subcellular. The note with it: 3 h, dose 10 µg/ml. The essentials:
(§3)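 Bloodstream-form T. brucei incubated with compound 10 μg mL⁻¹ for 60 or 180 min or 24 h; fixed in 4% PFA, mounted with DAPI, imaged by fluorescence microscopy (ex 550/em 585 nm).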

Data set [8] in a line: Toxicity in BALB/c mouse infected with bioluminescent Trypanosoma brucei brucei GVR35-VSL2 expressing red-shifted luciferase assessed as hunching in animal at 0.25 to 20 mg/kg, ip administered once daily for 4 days. Format: organism-based. The note with it: in vivo, 96 h, dose 0.25-20 mg/kg, time 4 day. An outline of the steps:
as §1

Data set [9] has as its system Trypanosoma brucei brucei. Briefly: Antitrypanosomal activity against stage-1 bioluminescent Trypanosoma brucei brucei GVR35-VSL2 expressing red-shifted luciferase infected in BALB/c mouse assessed as reduction in parasite growth without relapse at 5 to 20 mg/kg, ip administered once daily for 4 days starting from 4 days post infection by luciferase based bioluminescence assay. Format: functional, organism-based. Particulars: dose 5-20 mg/kg, time 4.0 day. The essentials:
as §2

Data set [10] can be described thus: Apparent permeability across apical to basolateral side in MDCK-MDR1 cells at 10 uM measured for 60 mins by LC-MS/MS analysis. Particulars: dog. The format is ADME, cell-based, Canis lupus familiaris. An outline of the steps: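 MDCKII-hMDR1 monolayers on inserts, compound 10 μM (1% DMSO) in duplicate, 60 min at 37 °C, bidirectional, with and without elacridar 2 μM. Amprenavir as P-gp control, Lucifer yellow for monolayer integrity; compound quantified by LC–MS/MS.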

The test system of data set [11] is Trypanosoma brucei. Briefly: Resistant development in Trypanosoma brucei harboring aqp null mutants assessed as fold reduction in sensitivity incubated for 48 hrs by resazurin dye based analysis relative to control. The format is functional. An outline of the steps: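 Tbaqp null mutant bloodstream lines tested in the 48 h resazurin microtiter assay: 2.5×10^4 parasites mL^-1 at 37 °C, then 16 h with resazurin and fluorescence read-out. EC50 found for each line in triplicate.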
A general note: The colour change of resazurin is a common sign of viable cells or microbes.

Data set [12] can be described thus: Drug localization in endosome of Trypanosoma brucei bloodstream form at 10 ug/ml measured after 6 hrs in presence of bafilomycin Al by TbCatL antibody based immunofluorescence microscopy. The format is ADME, subcellular. The note with it: dose 10 µg/ml. The essentials:
(§4)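 Parasites exposed to compound 10 μg mL⁻¹ for 6 h, with or without BafA1 8 nM; fixed 4% PFA, permeabilized 0.1% Triton X-100, blocked 1% BSA, rabbit anti-TbCatL 1:200 overnight at 4 °C, then Alexa 488 anti-rabbit 2 μg mL⁻¹ 1 h at 37 °C; fluorescence microscopy.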

The nature of data set [13]: Drug localization in lysosomes of Trypanosoma brucei bloodstream form at 10 ug/ml measured after 6 hrs by TbCatL antibody based immunofluorescence microscopy. Particulars: dose 10 µg/ml. Format: ADME, subcellular, Lysosome. An outline of the steps:
as §4

The subject of data set [14] is Trypanosoma brucei brucei. The data set is described as follows: Antitrypanosomal activity against stage-2 bioluminescent Trypanosoma brucei brucei GVR35-VSL2 expressing red-shifted luciferase infected in CD-1 mouse assessed as reduction in parasite growth at 10 to 20 mg/kg, ip administered daily for 3 days starting from 13 days post infection by bioluminescence based assay. The note with it: dose 10-20 mg/kg, time 3.0 day. Format: functional, organism-based.

For data set [15], the system named is Trypanosoma brucei. The data set is described as follows: Antitrypanosomal activity against blood stream form of Trypanosoma brucei 221a variant assessed as lethality at >=1.2 nM incubated for 3 days followed by replacement with fresh medium without compound and measured for 12 days by resazurin dye based fluorescence analysis relative to control. The format is functional. Particulars: time 3 day. The essentials:
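Bloodstream-form T. brucei seeded in flasks at 10^5 mL^-1 with a range of compound concentrations. Every 24 h parasites were sub-cultured back to 10^5 mL^-1 in continued compound presence, through day 10. Growth reported as cumulative parasite number. In a washout arm, parasites were exposed for 3 days, moved to compound-free medium and followed for 12 days.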

A short description of data set [16]: Drug localization in nucleus of Trypanosoma brucei bloodstream form at 10 ug/ml measured for 180 mins by fluorescence microscopy. Format: ADME, subcellular. The note with it: 3 h, dose 10 µg/ml. An outline of the steps:
as §3

Data set [17] is described as follows: Drug localization in lysosomes of Trypanosoma brucei bloodstream form at 10 ug/ml by fluorescence microscopy. The format is ADME, subcellular, Lysosome. The note with it: TDE = time-dependent effect, time 1-24 hrs, dose 10 µg/ml. The essentials:
as §3

The source made the active and inactive calls. No cut-off for these calls is given here. Where only a bound is given, the exact number is not on record here.

On to `CS(=O)(=O)O.CS(=O)(=O)O.N=C(N)c1ccc2nc(C3CCC(c4nc5ccc(C(=N)N)cc5s4)CC3)sc2c1` (configuration not stated), for which the Drug uptake result in data set [1] is reported as “Active”; in data set [6], “Not Active”; in data set [7] it was “Not Active”; in [12] it was “Not Active”; in data set [13], “Active”; in [16], “Not Active”. The Drug uptake entry in data set [17] is given as “Tde”. Also, the result (in the data set with Trypanosoma brucei [2]; in [14]) was inactive. Also, the Activity entry in [3] was “Non-Toxic”; in data set [4], “Non-Toxic”; in data set [8] it was “Non-Toxic”; with Trypanosoma brucei [15], 100%. Moreover, the outcome in data set [5] and in data set [9] was Active. For the same compound, in data set [10], the Papp A→B (usually the apparent permeability from the apical to the basolateral side of a cell layer) at 1 h, 10 µM was less than 0.1 ×10⁻⁶ cm/s. Also, the “fold change (FC)” value in the data set on Trypanosoma brucei [11] is 1.3.
